Mdm2 ligase inh: MDM2-luciferase reporter signal enhancers, primary screen, MDM2 E3 ligase inhibitor project, cell-based, luminescence, 1536-well | E3 ubiquitin-protein ligase Mdm2 (Homo sapiens), Q00987 | cell-based MDM2 ubiquitination luciferase reporter, 2 h; 0 = plate control, 100 = twice control, blank-subtracted | signal enhancement, % at 5 µM | 210,000 compounds, 0.11% hits | AID 1230, 2008;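 active means signal enhancement of 30% or more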;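 further: luminescence tracks abundance of the self-degrading MDM2-luciferase fusion protein; higher signal means inhibition of MDM2 E3 ligase activity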
Target sequence (Q00987 whole entry, looked up, the tested form may be a part): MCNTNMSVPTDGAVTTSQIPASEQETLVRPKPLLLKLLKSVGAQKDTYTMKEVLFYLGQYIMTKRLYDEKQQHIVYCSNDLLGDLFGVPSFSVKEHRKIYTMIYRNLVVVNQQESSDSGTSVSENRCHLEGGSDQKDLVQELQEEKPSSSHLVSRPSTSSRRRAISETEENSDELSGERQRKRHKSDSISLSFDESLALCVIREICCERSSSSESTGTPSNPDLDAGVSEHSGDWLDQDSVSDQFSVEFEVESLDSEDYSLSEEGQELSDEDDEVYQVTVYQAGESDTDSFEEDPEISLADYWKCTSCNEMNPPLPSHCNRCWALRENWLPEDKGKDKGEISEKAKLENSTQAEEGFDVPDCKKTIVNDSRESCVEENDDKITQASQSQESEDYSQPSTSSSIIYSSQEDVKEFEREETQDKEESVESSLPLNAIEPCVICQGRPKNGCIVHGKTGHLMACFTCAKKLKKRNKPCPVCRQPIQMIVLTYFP
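System: stable MDM2–luciferase fusion reporter cells / Input: 2000 cells seeded into each well / Schedule: 4 h settle plus 2 h compound, 37 °C / Compound: single-point 5 µM / Buffer or medium: cells held in DMEM / Benchmarks: control and blank well means / Evaluation: percent signal gain over controls, blank-subtracted / Measured by: luciferase luminescence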
AHR act: AHR activators, primary screen, cell-based, luminescence, luciferase reporter, human; activation, % at 5 µM; AHR-responsive luciferase reporter cells; 320,000 compounds, 2.5% hits; in the data active means activation above about 47%
STAT1 act: STAT1 signaling activators, primary screen, cell-based, HTS, luciferase reporter; activation (% of control), % at 5.5 µM; 200,000 compounds, 2.6% hits; NIH 3T3 STAT1-luciferase reporter, IFN-gamma, luminescence; 100% = IFN-gamma alone, no compound;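 active means activation above the screen-wide mean activation plus 3 SD, cut at about 130% in these data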
PERK inh: block of dimerizer-induced PERK translation repression, primary screen, PERK inhibitor project, CHO PERK-DD cells, SEAP luminescence, HTS. Eukaryotic translation initiation factor 2-alpha kinase 3 (Homo sapiens), Q9NZJ5. CHO PERK-DD fusion, SEAP luminescence translation reporter. inhibition, % at 5.6 µM. 220,000 compounds, 0.17% hits. AID 1416, 2008;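 active means inhibition above the mean inhibition of all tested compounds plus 3 SD, set separately per screening campaign, cut at about 2.9% in these data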;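 further: PERK kinase domain activated by AP20187 dimerizer at 100 nM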
APP 5'UTR act: activators of APP 5'UTR luciferase reporter, primary screen, SH-SY5Y cells | SH-SY5Y APP 5'UTR luciferase reporter, luminescence; zero percent = DMSO vehicle wells | activation, % at 2 µM | 190,000 compounds, 1% hits | AID 1276, 2008;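 active means activation above a set limit, based on mean plus 3 SD of controls, cut at about 140% in these data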
NF-kB expr up: activators of NF-kB expression in neurons, primary screen, cell-based, HTS; fold change at 12.5 µM; 190,000 compounds, 1.6% hits; human neuronal cells, NF-kB reporter expression; active compounds read high; in the data active means fold change above about 3.3
Hits are given with their value. Hits are enriched below; roughly 4.5% of the tested compounds scored in any of these assays.

O=C(/C=C/c1ccco1)Nc1cccc(NC(=O)/C=C/c2ccco2)n1 was read as Mdm2 ligase inh inactive, AHR act inactive, STAT1 act inactive, PERK inh inactive, APP 5'UTR act inactive and NF-kB expr up inactive.
Screening COc1ccc(OC)c(NC(=O)c2sc3nc(Cc4ccccc4)cc(C(F)(F)F)c3c2N)c1 returned Mdm2 ligase inh inactive, AHR act inactive, STAT1 act inactive, PERK inh inactive, APP 5'UTR act inactive and NF-kB expr up inactive.
CC1CCN(CCCNC(=O)c2ccc(N3CCCC3=O)cc2)CC1 was read as AHR act inactive.
For O=C(CSc1nnc2ccccn12)N1CCc2ccccc21 the results were Mdm2 ligase inh inactive, AHR act inactive, STAT1 act 134.6, PERK inh inactive, APP 5'UTR act inactive and NF-kB expr up inactive.
For COc1cc(C(=O)Nc2ccc(S(=O)(=O)N(C)c3ccccc3)cc2)cc(OC)c1OC the results were Mdm2 ligase inh inactive, AHR act inactive, STAT1 act inactive, PERK inh inactive, APP 5'UTR act inactive and NF-kB expr up inactive.
`Cc1cccc(C(=O)OC(C)CN2C(C)CCCC2C)c1` (stereo unspecified) gave AHR act inactive.
For CCC(=O)Nc1cccc(-c2nnc(SCC(=O)NCc3ccco3)n2C)c1 the results were Mdm2 ligase inh inactive, AHR act inactive, STAT1 act inactive, PERK inh inactive, APP 5'UTR act inactive and NF-kB expr up inactive.
For CCCC(=O)Nc1nc2ccc(NC(=O)c3ccc(Br)o3)cc2s1 the results were Mdm2 ligase inh inactive, AHR act inactive, STAT1 act inactive, PERK inh inactive, APP 5'UTR act inactive and NF-kB expr up inactive.
CC(C)OCCCNC(=O)CCSc1ccc(Cl)cc1 was read as Mdm2 ligase inh inactive, AHR act inactive, STAT1 act inactive, PERK inh inactive, APP 5'UTR act inactive and NF-kB expr up inactive.
COc1ccccc1NC(=O)c1ccccc1C(=O)Nc1ccccc1OC was read as AHR act inactive.
Screening CC(=O)Nc1ccc2oc(-c3ccccc3Br)nc2c1 returned Mdm2 ligase inh inactive, AHR act inactive, STAT1 act inactive, PERK inh inactive, APP 5'UTR act 161.6 and NF-kB expr up 7.34.
For CCN(CC)C(=O)Cn1cc(C(=O)C(=O)N2CCCc3ccccc32)c2ccccc21 the results were Mdm2 ligase inh inactive, AHR act 70.4, STAT1 act inactive, PERK inh inactive, APP 5'UTR act inactive and NF-kB expr up inactive.
Screening CCC(CC)c1nc(NCCC(=O)O)c2ccccc2n1 returned Mdm2 ligase inh inactive, AHR act inactive, STAT1 act inactive, PERK inh 3.1, APP 5'UTR act inactive and NF-kB expr up inactive.
`NC(=S)Nc1nccc(-c2cccs2)n1` gave Mdm2 ligase inh inactive, AHR act inactive, STAT1 act inactive, PERK inh inactive, APP 5'UTR act inactive and NF-kB expr up inactive.
`Cc1cnc(NC(=O)c2ccco2)s1` gave Mdm2 ligase inh inactive, AHR act inactive, STAT1 act 138.8, PERK inh inactive, APP 5'UTR act inactive and NF-kB expr up inactive.
`Cc1cc(C)cc(C(=O)Nc2nc3ccccc3[nH]2)c1` gave AHR act 56.8.
For Cc1nc(-c2ccc(NC(=O)c3ccccc3)cc2)cs1 the results were Mdm2 ligase inh inactive, AHR act inactive, STAT1 act inactive, PERK inh inactive, APP 5'UTR act 184.3 and NF-kB expr up 7.52.
`CN(C)/N=C/c1ccc(OS(=O)(=O)c2ccccc2)cc1` gave Mdm2 ligase inh inactive, AHR act inactive, STAT1 act 140, PERK inh inactive, APP 5'UTR act inactive and NF-kB expr up 4.8.
`CC1=NN(c2ccccc2)C(=O)/C1=C\c1cn(C)c2ccccc12` gave Mdm2 ligase inh inactive, AHR act inactive, STAT1 act inactive, PERK inh inactive, APP 5'UTR act inactive and NF-kB expr up inactive.
Screening CN(C)c1ccc(C(=S)Nc2ccccc2)cc1 returned Mdm2 ligase inh inactive, AHR act inactive, STAT1 act 139, PERK inh inactive, APP 5'UTR act inactive and NF-kB expr up inactive.
`Cc1ccsc1/C=N/Nc1nc(Cl)c(Cl)cc1Cl` gave Mdm2 ligase inh inactive, AHR act 63.0, STAT1 act inactive, PERK inh inactive, APP 5'UTR act inactive and NF-kB expr up inactive.
CC1(C)C/C(=N\NC(=S)Nc2ccccc2F)c2cc(O)ccc2O1 was read as Mdm2 ligase inh inactive, AHR act 60.1, STAT1 act inactive, PERK inh inactive, APP 5'UTR act inactive and NF-kB expr up inactive.
CCOc1c(Cl)cc(C(=O)Nc2ccccc2C(=O)O)cc1Cl was read as Mdm2 ligase inh inactive, AHR act inactive, STAT1 act inactive, PERK inh inactive, APP 5'UTR act inactive and NF-kB expr up 4.
C[n+]1ccccc1/C=C/c1cc(Br)ccc1O was read as AHR act 59.9.
COc1ccccc1C(=O)NNC(=S)NC(=O)c1sc2ccccc2c1Cl was read as Mdm2 ligase inh inactive, AHR act 47.6, STAT1 act inactive, PERK inh inactive, APP 5'UTR act inactive and NF-kB expr up inactive.
For CC1C/C(=C/c2cccs2)C(=O)/C(=C/c2cccs2)C1 (stereo unspecified) the results were Mdm2 ligase inh inactive, AHR act inactive, STAT1 act inactive, PERK inh inactive, APP 5'UTR act inactive and NF-kB expr up inactive.
O=C(COC(=O)CCc1nc2ccccc2c(=O)[nH]1)Nc1ccc2c(c1)OCO2 was read as Mdm2 ligase inh inactive, AHR act inactive and PERK inh inactive.
For C/C(=N\NC(=O)c1ccc(CN2CCOCC2)cc1)c1ccc(NC(=O)c2ccccc2)cc1 the results were Mdm2 ligase inh inactive, AHR act inactive, STAT1 act 131, PERK inh inactive, APP 5'UTR act inactive and NF-kB expr up inactive.
For Clc1cncc(Cl)c1N/N=C/c1ccccc1 the results were Mdm2 ligase inh inactive, AHR act inactive and PERK inh inactive.
Screening Cc1nn(-c2ccccc2)nc1C(=O)NN returned Mdm2 ligase inh inactive, AHR act inactive and PERK inh inactive.
Screening N#CCOC(=O)c1c2c(nc3ccccc13)CCC2 returned Mdm2 ligase inh inactive, AHR act inactive, STAT1 act inactive, PERK inh inactive, APP 5'UTR act inactive and NF-kB expr up inactive.
N/C(=N\OC(=O)c1ccccc1)c1cccnc1 was read as Mdm2 ligase inh inactive, AHR act inactive, STAT1 act inactive, PERK inh inactive, APP 5'UTR act inactive and NF-kB expr up inactive.
For COCCNC(=O)c1cnn2c(C(F)(F)F)cc(-c3ccc(C)cc3)nc12 the results were Mdm2 ligase inh inactive, AHR act inactive, STAT1 act inactive, PERK inh inactive, APP 5'UTR act inactive and NF-kB expr up inactive.
`O=C(c1cncc(Br)c1)N1CCN(S(=O)(=O)c2ccc(Cl)cc2)CC1` gave AHR act inactive.
For O=C(OCC(=O)C12CC3CC(CC(C3)C1)C2)c1ccc(O)cc1O the results were AHR act inactive.

Screens (PubChem)
